Screening results as filed in PubChem.
OX1R antag-1: antagonists of human orexin 1 receptor (OX1R); OX1R-expressing cells, FRET antagonist read-out; inhibition, % at 6.6 µM; 330,000 compounds, 1.8% hits; AID 485270; in the data active means inhibition mostly above about 38%, no sharp cut-off; inactive means mostly below about 40%;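 further: 0% = agonist challenge alone and 100% = reference antagonist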
Target sequence (O43613 whole entry, looked up): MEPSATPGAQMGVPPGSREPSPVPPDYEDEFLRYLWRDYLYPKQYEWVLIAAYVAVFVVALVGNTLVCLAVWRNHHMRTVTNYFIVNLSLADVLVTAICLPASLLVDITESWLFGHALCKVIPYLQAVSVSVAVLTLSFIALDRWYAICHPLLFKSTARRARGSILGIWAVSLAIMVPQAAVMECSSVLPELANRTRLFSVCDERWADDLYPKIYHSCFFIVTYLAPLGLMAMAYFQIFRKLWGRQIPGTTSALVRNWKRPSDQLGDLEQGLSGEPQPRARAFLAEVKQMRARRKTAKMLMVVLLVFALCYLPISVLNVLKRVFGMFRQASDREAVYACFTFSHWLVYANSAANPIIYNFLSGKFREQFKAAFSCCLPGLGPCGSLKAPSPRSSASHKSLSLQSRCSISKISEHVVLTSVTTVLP
OX1R antag-2: antagonists of human orexin 1 receptor; O43613; CHO/OX1R cells, Fluo-8 calcium fluorescence, orexin A; inhibition, % at 5 µM; 330,000 compounds, 0.43% hits; AID 434989;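 active means inhibition above its plate's threshold, mean inhibition of all tested compounds on the plate plus 3 SD, cut at about 37% in these data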;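 further: 0% = orexin A challenge wells and 100% = SB-334867-A antagonist wells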
TAAR1 agonist: human TAAR1 agonism. CHO RD-HGA16 TAAR1, Fluo-8 calcium fluorescence; vehicle wells 0%, saturating PEA agonist 100%. activation, % at 3 µM. 360,000 compounds, 0.99% hits;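 active means activation above the mean activation of all test compounds in the run plus 3 SD, cut at about 38% in these data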
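Assay system – CHO-derived RD-HGA16 cells with stable Gα16 and human TAAR1 · Compound dosing – one-point dosing at 3 µM (nominal) · Incubation – 17-24 h seeding, 75 min 37 °C dye, 30 min RT · Measured by – kinetic Fluo-8 calcium fluorescence · Control set – DMSO vehicle as 0%, PEA at EC100 as 100% · Repeats – single well for each compound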
CHO parental Ca: counter-screen: ATP calcium response change in parental CHO cells; parental CHO-K1, ATP-induced calcium, Fluo-8 fluorescence; inhibition, % at 5.6 µM; 330,000 compounds, 0.63% hits; AID 463079;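 active means inhibition above that plate's mean sample inhibition plus 3 SD, cut at about 26% in these data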;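 further: 0% = ATP-challenged DMSO wells and 100% = DMSO wells without ATP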
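Material: parental CHO cells / Compound: single nominal dose of 5.6 µM per compound / Signal: Fluo-8 fluorescence / Replicates: singlicate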
GPR7 antag: blocks human GPR7 receptor signaling; P48145; GPR7-expressing cells, fluorescence antagonist assay; inhibition, % at 4.4 µM; AID 1861; 290,000 compounds, 1.1% hits; in the data active means inhibition above about 16%, passing the limit was not always enough;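 further: cells stimulated with the agonist NPW; 0% = agonist with vehicle and 100% = vehicle without agonist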
TAAR1 antag: human TAAR1 antagonism; Q96RJ0; CHO RD-HGA16 TAAR1, Fluo-8 calcium fluorescence, antagonist; inhibition, % at 3 µM; 360,000 compounds, 1.5% hits;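 active means inhibition above a per-plate cutoff, the mean inhibition of test compounds on that plate plus 3 SD, cut at about 49% in these data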;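 further: 0% = DMSO plus EC80 beta-PEA response and 100% = DMSO alone without agonist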
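test system = CHO RD-HGA16 cells bearing hTAAR1 | replication = singlicate | controls = DMSO-only wells and EC80 β-PEA-stimulated wells | reagent = EC80 β-phenethylamine stimulus | read-out basis = percent inhibition of PEA-evoked calcium signal, max/basal emission ratio | schedule = seeding 17-24 h prior, 75-min 37 °C, 30-min RT dye loading | signal = kinetic Fluo-8 calcium fluorescence measurement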
Starred values were filed as active, the others as inactive; · = no result given. Shown are actives, neighbours in structure and some others; about 4.6% of the full set was active somewhere.

SMILES	OX1R antag-1	OX1R antag-2	TAAR1 agonist	CHO parental Ca	GPR7 antag	TAAR1 antag
CSCC[C@H](NC(=O)NCc1ccc(F)cc1)C(=O)O	10.0	-19.9	10.7	-13.0	6.1	-11.2
COc1ccc(C(=O)Nc2ccccc2C(=O)N2CCCCCC2)cc1OC	15.3	-31.5	0.6	-25.2	-12.0	-14.7
Cc1ccc(C(C)(C)C)cc1S(=O)(=O)Nc1cccc(C(=O)N2CCN(c3ccccn3)CC2)c1	·	·	15.2	·	·	60.9*
CCN1/C(=C\C=C(C(C)=O)C(C)=O)Sc2ccccc21	72.5	3.2	26.9	-6.7	-6.2	10.1
Cc1cccn2c(=O)c3cc(C(=O)NC4CCCC4)c(=N)n(CC4CCCO4)c3nc12 (stereo unspecified)	54.9*	-25.8	-0.2	-17.9	-3.8	7.7
CCc1ccc(NC(=O)C2CCCN(S(=O)(=O)c3c(C)[nH]c(=O)[nH]c3=O)C2)cc1 (stereo unspecified)	19.5	4.2	0.2	-0.9	-2.5	2.2
CN(C)c1ccc(C(C(=O)NCc2ccccc2)N(Cc2cccnc2)C(=O)c2snc(C(N)=O)c2N)cc1 (stereo unspecified)	·	·	16.7	·	-8.5	56.2*
O=C(NCCSc1c[nH]c2ccccc12)c1ccco1	14.2	-3.2	-0.1	2.1	-4.8	-17.2
CCCCN1CC(N(C)CCN(C)C)CS1(=O)=O (stereo unspecified)	·	·	1.6	·	·	-5.9
Nc1nc(C(c2ccccc2)c2ccccc2)cs1	21.6	-1.6	4.3	-7.5	-10.6	-23.0
COc1c2ccoc2c(OC[C@@H](O)C(C)(C)O)c2oc(=O)ccc12	62.4*	7.8	2.1	-14.2	-6.7	-1.3
COc1ccccc1N1CCN(S(=O)(=O)c2cnc[nH]2)CC1	2.8	-12.1	-0.6	13.2	-10.9	-5.0
COc1cc(NC(=O)c2ccno2)cc(C(=O)Nc2cccc(C(F)(F)F)c2)c1	18.2	14.6	18.0	26.8	·	38.1
CCC(/C=C1\Oc2ccc(OC)cc2N1C)=C\c1sc2ccccc2[n+]1CCCS(=O)(=O)[O-]	·	·	4.3	·	·	-4.3
Cc1cc(C)n(Cc2ccc(C(=O)N/N=C/c3ccc(-c4ccc([N+](=O)[O-])cc4)o3)o2)n1	21.3	-9.8	7.9	-3.7	-9.3	11.4
COc1ccc(CCNC(=O)c2ccc(Cl)c(S(=O)(=O)N3CCCCCC3)c2)cc1	15.3	46.3*	14.7	26.8*	·	44.2
O=S(=O)(c1cc(Cl)cc(Cl)c1O)N1CCC2(CC1)OCCO2	32.9	-8.3	0.4	-2.5	-14.7	3.4
C=CCNC(=O)c1cnc(-c2ccccc2)nc1-c1ccccc1	1.3	-21.8	0.7	-12.5	0.7	-16.0
O=C(CCn1nc(-c2ccccc2)c2ccccc2c1=O)N1CCN(c2ccccc2)CC1	62.5*	12.5	7.7	-25.6	-7.4	-4.3
COc1ccc(/C=N/Nc2cn[nH]c(=O)c2Cl)cc1	23.8	-25.3	41.1*	-3.2	0.8	-4.2
Cc1cccc(OCc2nnc(SCC(=O)Nc3ccc(C)c(C)c3)o2)c1	2.9	1.3	4.9	-11.2	-10.5	54.3*
CN(/N=C\c1ccc(O)c(O)c1)c1nc(-c2ccccc2)cc(-c2ccccc2)n1	11.1	-4.0	2.9	28.5*	-9.2	40.8
O=C(O)c1cc2ccccc2c(N=Nc2cccnc2)c1O	73.6*	-12.5	·	-8.3	-16.6	·
O=C(NCC1CCCN1S(=O)(=O)c1cccs1)C(=O)Nc1ccccc1Cl (stereo unspecified)	44.8*	0.2	5.4	2.5	·	-14.1
COc1ccc(-c2n[nH]c(C)c2-c2cnn(-c3ccccc3)c2)c(O)c1C	15.0	-13.0	23.5	-13.4	-17.8	41.4
SMILES	OX1R antag-1	OX1R antag-2	TAAR1 agonist	CHO parental Ca	GPR7 antag	TAAR1 antag
O=C(O)c1ccc(C(=O)c2ccc3c(c2)C(=O)N(Cc2ccco2)C3=O)cc1	50.0*	-14.2	-1.4	4.3	-0.3	6.7
CCOc1ccc([C@@H]2CC=C(C(=O)O)[C@H](c3cccc(Cl)c3)N2S(=O)(=O)c2ccc(C)cc2)cc1	55.2*	-17.7	0.5	3.7	·	15.6
O=C(c1ccc(COc2ccccc2)o1)N1CCN(S(=O)(=O)c2ccccc2Cl)CC1	20.4	9.3	7.6	-0.5	·	50.8*
O=C(NCc1ccco1)c1cccc2c1C(=O)c1ccc(/C=C/c3ccccc3)cc1S2(=O)=O	16.3	5.9	13.5	-4.2	·	51.3*
Cc1cc(Nc2ccccc2)nc(N2CCOCC2)n1	1.8	-2.7	40.8*	-7.9	21.7	-16.9
CCOC(=O)c1ccc(NC(=O)c2ccc(C)c(S(=O)(=O)N3CCOCC3)c2)cc1	40.4	4.8	25.4	10.8	23.0	80.4*
C/C(=N\Nc1ccc([N+](=O)[O-])cc1[N+](=O)[O-])C(C)(C)C(C(=O)O)C(=O)O	73.0*	-10.2	0.7	-7.1	-7.5	-14.1
CCCCNC(=S)N(C)/N=C/c1ccc(OCC(=O)Nc2c(C)cc(C)cc2C)c(OC)c1	21.2	-48.1	4.8	-28.7	-8.4	35.0
CN1CCN(CCCNC(=O)c2ccc(/C=C3/Sc4ccccc4N(Cc4cccc(Cl)c4)C3=O)cc2)CC1	·	·	36.2	·	-7.2	56.6*
CC(C)=CCCC(C)c1cc(C(=O)NCCc2ccc(O)cc2)c(N)s1 (stereo unspecified)	·	·	40.5*	·	·	-0.6
CCOP(=O)(OCC)/C(=N/OC(=O)c1cccc([N+](=O)[O-])c1)C(N)=O	6.0	-9.1	7.0	1.3	-14.7	8.1
O=C(C[C@H]1C/C=C\CC[C@H](Cc2ccc(F)cc2)C(=O)O[C@H](c2ccccc2)CNC1=O)N[C@H](CO)Cc1ccccc1	10.0	20.6	11.8	-13.4	·	55.0*
Cc1ccc(Oc2nc3c(c(=O)n(Cc4ccccc4F)c(=O)n3C)n2C)cc1	1.5	-5.8	20.3	-12.5	-2.0	49.7*
O=C1c2cc(Cl)ccc2OC2(CCNCC2)C12CC(c1ccc(Cl)cc1)=NO2 (stereo unspecified)	18.7	-22.2	·	-2.1	·	·
COc1ccc(-c2c(C#N)c(SCc3c(C)noc3C)nc3c2C(=O)CC(C)(C)C3)cc1	1.0	-8.3	2.2	-8.7	0.8	-8.3
Cc1ccccc1C(=O)N(C)[C@H]1C[C@H]2c3[nH]c4c(-c5ccc6c(c5)OCO6)cccc4c3CCN2C(=O)[C@H]1[C@H](C)O	·	·	1.3	·	·	-18.8
CN(C)CCCN(C(=O)CCc1ccccc1)c1nc2c(F)cccc2s1	11.0	-28.1	14.4	-20.1	20.6*	-8.8
CC(=O)c1cccc(S(=O)(=O)Nc2ccc3nc(C)sc3c2)c1	16.6	0.3	3.7	20.9	-2.2	8.3
CCC(C(=O)O)P(=O)(c1ccc(Cl)cc1)c1ccc(Cl)cc1 (stereo unspecified)	9.8	-1.9	8.3	-10.1	-8.7	8.0
O=[N+]([O-])c1ccc(N2CCCC2)nc1	42.0*	-5.5	0.8	-15.4	-2.5	-18.4
CCOC(=O)CSc1nnc(CNc2ccc(Cl)cc2)n1Cc1ccccc1	43.2	-13.4	2.3	-0.4	-9.8	8.3
c1ccc(OCCNc2ccn3nc(-c4ccc(OCCN5CCOCC5)cc4)cc3n2)cc1	·	·	20.0	·	·	61.4*
Cc1ccc(C)c(S(=O)(=O)N2CCCOC2CNC(=O)C(=O)NCCc2ccco2)c1 (stereo unspecified)	62.7*	7.6	2.2	-24.4	-0.4	-3.6
COc1cc(/C=C(/C#N)C(=O)Nc2ccccc2)c(Br)cc1OCc1ccc(C(=O)O)cc1	22.8	65.2*	22.2	59.3*	-20.2	47.8
